Bioassay records (PubChem)
FAK blocker: blocks human focal adhesion kinase activity; Q05397; biochemical FAK kinase activity assay; inhibition, %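 (tested at 7 µM)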; 97,000 compounds, 0.84% hits; AID 727; in the data active means inhibition above about 19%
Target sequence (Q05397 whole entry, looked up): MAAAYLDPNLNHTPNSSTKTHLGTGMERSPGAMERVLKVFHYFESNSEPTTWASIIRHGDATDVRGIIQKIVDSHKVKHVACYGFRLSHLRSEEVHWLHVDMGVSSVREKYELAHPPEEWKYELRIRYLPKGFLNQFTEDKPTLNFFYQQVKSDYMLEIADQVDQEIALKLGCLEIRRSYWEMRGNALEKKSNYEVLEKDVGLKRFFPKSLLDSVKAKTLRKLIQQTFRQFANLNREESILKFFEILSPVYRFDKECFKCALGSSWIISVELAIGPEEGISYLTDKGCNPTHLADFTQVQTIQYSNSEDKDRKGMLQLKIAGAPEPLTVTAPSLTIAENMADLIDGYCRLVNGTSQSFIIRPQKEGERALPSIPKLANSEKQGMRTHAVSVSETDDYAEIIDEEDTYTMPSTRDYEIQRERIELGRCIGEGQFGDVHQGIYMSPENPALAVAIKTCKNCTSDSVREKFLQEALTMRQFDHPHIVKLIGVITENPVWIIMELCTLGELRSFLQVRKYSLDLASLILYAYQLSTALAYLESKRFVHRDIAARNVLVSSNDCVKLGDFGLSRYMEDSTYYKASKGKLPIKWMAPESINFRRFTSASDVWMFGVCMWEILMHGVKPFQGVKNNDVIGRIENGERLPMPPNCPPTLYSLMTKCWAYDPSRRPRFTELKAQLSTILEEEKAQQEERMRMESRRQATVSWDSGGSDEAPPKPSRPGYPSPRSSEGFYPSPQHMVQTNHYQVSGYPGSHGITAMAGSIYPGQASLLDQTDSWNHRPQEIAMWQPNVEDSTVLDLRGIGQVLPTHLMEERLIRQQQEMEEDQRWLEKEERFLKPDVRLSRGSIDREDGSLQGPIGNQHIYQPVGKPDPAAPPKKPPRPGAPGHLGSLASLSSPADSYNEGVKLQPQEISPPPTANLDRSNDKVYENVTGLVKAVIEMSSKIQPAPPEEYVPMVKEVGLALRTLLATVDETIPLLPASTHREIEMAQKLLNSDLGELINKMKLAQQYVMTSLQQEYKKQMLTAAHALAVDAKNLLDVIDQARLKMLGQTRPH
Rev-RRE block: HIV Rev-RRE protein-RNA interaction inhibition; AID 704; P05866; Rev peptide-RRE RNA binding, FRET; inhibition, % at 8 µM; 97,000 compounds, 0.79% hits;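 active means inhibition above the screen-wide mean plus 3 SD, cut at about 35% in these data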
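Test system: labelled RRE RNA duplex and labelled Rev peptide. Times: 5 min compound–RNA preincubation, then 15 min with peptide, 25 °C. Doses: single-dose 8 µM. Measured by: FRET, excitation 480 nm, emission 540 nm donor and 671 nm acceptor. Measure: % inhibition of FRET ratio versus controls.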
Smad3 FoxH1 inh: inhibitors of human Smad3 transcription factor binding. inhibition, % at 25 µM. P84022. AID 630. TR-FRET Smad3/Dy647-FoxH1 peptide binding, europium anti-His. 88,000 compounds, 0.29% hits;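 active means compounds that reduce the energy-transfer binding signal between the protein and its labelled peptide by more than half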
ERa coact pot: enhances coactivator binding to human estrogen receptor alpha | P03372 | TR-FRET ERalpha-LBD/SRC-Cy5 coactivator binding, 2 h; 100 = basal binding, no effect | coactivator binding (% of control), % at 25.6 µM | 86,000 compounds, 1.3% hits | AID 639; in the data active means activity above about 200%;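 further: binding measured in presence of low estradiol as agonist stimulus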
ERa coact inh: ER-alpha (human) coactivator binding inhibition; P03372; TR-FRET ER-alpha LBD / SRC-1 peptide, estradiol-bound; inhibition, % at 25.6 µM; 86,000 compounds, 1.7% hits; AID 629; in the data active means inhibition above about 50%
ERb SRC1 inh: blocks coactivator binding to human estrogen receptor beta | Q92731 | inhibition, % at 25.6 µM | TR-FRET ER-beta LBD / SRC1-Cy5 peptide binding; receptor agonist-loaded with 1 µM estradiol | 86,000 compounds, 1.3% hits;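 active means compounds whose percent inhibition of the receptor-coactivator binding signal exceeds about 50% in the single-dose screen, limit read from the data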
Each line names hits and unclear results; the compound was inactive in the other large screens; [ ] = another dose, or the depositor's remark. This is a sample that favours compounds with a hit; in the whole collection about 4% have one here.

Cc1nc(-n2ncc(C#N)c2N)c2c3c(sc2n1)CCC3	ERa coact pot 208[fluorescence artefact?], ERa coact inh 67[fluorescence artefact?], ERb SRC1 inh 55[fluorescence artefact?]
C=CCNS(=O)(=O)c1ncnc2nc[nH]c12	none (no result: FAK blocker, Rev-RRE block, ERa coact pot, ERa coact inh, ERb SRC1 inh)
Cc1nn(-c2ccc(F)cc2)c2nc(N)c(C#N)c(-c3cccs3)c12	ERa coact pot 243.1[fluorescence artefact?]
O=C(CCN1CCCCC1)c1csc2ccccc12	none (no result: FAK blocker, Rev-RRE block, ERa coact pot, ERa coact inh, ERb SRC1 inh)
COc1ccc(OCCC(=O)OCC(=O)NCc2ccco2)cc1	ERa coact pot 232.6[fluorescence artefact?], ERa coact inh 81.2 (no result: FAK blocker, Rev-RRE block)
Cc1ccc(S(=O)(=O)c2nc(S(C)(=O)=O)sc2NCC2CCCO2)cc1 (stereo not given)	ERa coact pot 610.5
Cc1ccc(S(=O)(=O)c2cc3c(=O)n4ccccc4nc3n(Cc3ccco3)c2=N)cc1	ERb SRC1 inh 63.1[fluorescence artefact?]
Cc1ccc(S(=O)(=O)c2cc3c(=O)n4cccc(C)c4nc3n(CC3CCCO3)c2=N)cc1 (stereo not given)	ERa coact pot 290.3 (no result: FAK blocker, Rev-RRE block)
CC(C)Cn1c(-c2cccs2)nc2ccccc21	ERb SRC1 inh 57.3
CCOC(=O)C(CC)(CCC(=O)O)c1csc(N)n1 (stereo not given)	none
CC(=O)Nc1cc(C(C)(C)C)c(O)c(C(C)(C)C)c1	none
Cc1ccc(-c2nnc3n2N=C(c2ccc(Br)cc2)CS3)cc1	ERa coact inh 65.8
Cc1ccc(/C=N\NC(=O)c2csnn2)cc1	none (no result: Smad3 FoxH1 inh, ERa coact pot, ERa coact inh, ERb SRC1 inh)
Cc1cc(C)cc(-c2nnc(SCC(=O)c3ccc4c(c3)OCCO4)o2)c1	ERa coact pot 221.3[fluorescence artefact?]
Cc1ccc(C(=O)N/C(=C\c2cccs2)C(=O)NCc2ccncc2)cc1	none (no result: Smad3 FoxH1 inh, ERa coact pot, ERa coact inh, ERb SRC1 inh)
CCCN1Cc2cccc(C(=O)Nc3ccc4c(c3)OCO4)c2C1=O	none (no result: FAK blocker, Rev-RRE block)
O=C1CN(C(=O)c2cccs2)c2ccccc2N1	ERa coact pot 966[fluorescence artefact?]
OCCSCc1cc(Cl)cc(Cl)c1O	none (no result: FAK blocker, Rev-RRE block, ERa coact pot, ERa coact inh, ERb SRC1 inh)
COc1cccc(-n2nc(-c3ccnn3-c3ccc(F)cc3)c(=O)n(C)c2=O)c1	ERb SRC1 inh 73.8
COc1cccc(-c2cc(C(F)(F)F)nc(N3CCC(C)CC3)n2)c1	Rev-RRE block 41
S=C(Nc1ccc2c(c1)Cc1ccccc1-2)Nc1ccc2c(c1)Cc1ccccc1-2	none (no result: FAK blocker, Rev-RRE block, ERa coact pot, ERa coact inh, ERb SRC1 inh)
COCN(C#N)c1nc(OC)nc(OC)n1	ERb SRC1 inh 55[fluorescence artefact?] (no result: FAK blocker, Rev-RRE block)
O=C(Cn1cc(C(=O)c2cccs2)c2ccccc21)NC1CCCCC1	none
OC[C@@H](O)CNc1ncnc2ccccc12	none (no result: FAK blocker, Rev-RRE block, ERa coact pot, ERa coact inh, ERb SRC1 inh)
O=C(O)[C@@H]1[C@H](C(=O)Nc2cccc3cccnc23)[C@@H]2CC[C@H]1O2	Smad3 FoxH1 inh 98 (no result: FAK blocker, Rev-RRE block, ERa coact pot, ERa coact inh, ERb SRC1 inh)
c1cncc(-c2nn[nH]n2)c1	ERb SRC1 inh 63.0[fluorescence artefact?]
COc1ccc(-c2cc(=O)oc3c(C)c(O)c(CN(C)C)cc23)cc1	Rev-RRE block 39
O=C(c1ccc2c(c1)[nH]c(=S)n1c3ccccc3nc21)N1CCN(c2ncccn2)CC1	ERa coact inh 51[fluorescence artefact?]
O=C(Cc1cn2ccsc2n1)OCc1nc2ccccc2s1	ERa coact inh 64.0, ERb SRC1 inh 63.6[fluorescence artefact?]
COc1ccc(-c2cc([C@H](O)[C@@H]3CCCCN3)c3ccccc3n2)cc1	none (no result: FAK blocker, Rev-RRE block, ERa coact pot, ERa coact inh, ERb SRC1 inh)
CCCCNC(=O)c1sc2ncnc(N3CCc4ccccc4C3)c2c1C	none
COc1ccccc1/C=C1\SC(=S)N(Nc2nc(C)cc(C)n2)C1=O	none (no result: Smad3 FoxH1 inh, ERa coact pot, ERa coact inh, ERb SRC1 inh)
Cc1c(C(=O)OCCOC(C)C)[nH]c2c1C(=O)CC(c1ccco1)C2 (stereo not given)	none (no result: FAK blocker, Rev-RRE block)
c1ccc(-c2nc(C3CCCCC3)no2)cc1	ERb SRC1 inh 68
Cc1cc(C)cc(OCC(=O)Nc2nonc2NC(=O)COc2cc(C)cc(C)c2)c1	ERa coact inh 82[fluorescence artefact?]
CC(C)CC(=O)Nc1ccc(OCC(=O)O)cc1	none
CCCCCOc1ccc(Br)cc1/C(C)=N/NC1=NCCN1	ERa coact inh 65.9[fluorescence artefact?]
Cc1ccc2oc(=O)c3cc(C(=O)NCc4ccco4)sc3c2c1	ERa coact inh 67.5[fluorescence artefact?], ERb SRC1 inh 53.9[fluorescence artefact?]
COc1ccc(-c2nnc(SCC(=O)/C(C#N)=C(\C)N)o2)cc1	ERa coact inh 56.0, ERb SRC1 inh 74.9
O=c1[nH]c2ccccc2nc1N1CCOCC1	none
C[C@H](OP(=O)(O)O)[C@H](N)C(=O)O	none (no result: FAK blocker, Rev-RRE block, ERa coact pot, ERa coact inh, ERb SRC1 inh)
O=c1c(/C=N/Nc2ccccc2)c(Sc2nnnn2-c2ccccc2)nc2ccccn12	Rev-RRE block 73.0[fluorescence artefact?] (no result: Smad3 FoxH1 inh, ERa coact pot, ERa coact inh, ERb SRC1 inh)
COc1ccc(OCC(=O)Nc2cccc(-c3nc4ccccc4o3)c2)cc1	none
CN1CCc2c(sc(/N=C/c3cccs3)c2C(N)=O)C1	Rev-RRE block 80.8, ERb SRC1 inh 73.9[fluorescence artefact?]
O=C(Cn1c(=O)n(Cc2ccco2)c(=O)c2c3c(sc21)CCCC3)Nc1ccccc1	none
O=C(COC(=O)CCNS(=O)(=O)c1ccc(Cl)cc1)NCc1ccco1	none
N=c1c(C(=O)NCc2ccco2)cc2c(=O)n3ccccc3nc2n1Cc1ccc(Cl)cc1	ERa coact inh 79.8[fluorescence artefact?], ERb SRC1 inh 58.2[fluorescence artefact?]
C/C(N)=C(/C#N)C(=O)CSc1nnc(-c2ccccc2Br)o1	none (no result: Smad3 FoxH1 inh, ERa coact pot, ERa coact inh, ERb SRC1 inh)
CCCSc1nc(N)c(C#N)c(-c2ccc(C)cc2)c1C#N	none (no result: Smad3 FoxH1 inh, ERa coact pot, ERa coact inh, ERb SRC1 inh)
COc1ccc(Br)cc1/C(C)=N/NC1=NCCN1	none
O[C@H]([C@H](O)[C@@H](O)c1nc2ccccc2[nH]1)[C@@H](O)c1nc2ccccc2[nH]1	none (no result: FAK blocker, Rev-RRE block, ERa coact pot, ERa coact inh, ERb SRC1 inh)
Cc1ccc(CNC(=O)c2cc3c(=O)n4ccccc4nc3n(CC3CCCO3)c2=N)cc1 (stereo not given)	none (no result: FAK blocker, Rev-RRE block)
Cc1cccn2c(=O)c3cc(C(=O)NCc4ccco4)c(=N)n(CCc4ccccc4)c3nc12	ERa coact inh 92.7[fluorescence artefact?], ERb SRC1 inh 59.0 (no result: FAK blocker, Rev-RRE block)
